KCNQ1 block: human KCNQ1 channel inhibition; P51787; CHO-K1 KCNQ1, FluxOR thallium flux fluorescence; active compounds read high; B-score at 10 µM; 1.3% of 310,000 active;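 active = compounds whose thallium flux B-score, printed positive for inhibition, exceeds three library SD while starting fluorescence stays within three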;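 also: channel opened by potassium depolarization with thallium stimulus after 20 min compound exposure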
Kir21 block: Kir2.1 (mouse) channel inhibition; AID 1672; 0.85% of 310,000 active; B-score at 10 µM; HEK293-Kir2.1, FluxOR thallium flux fluorescence; active compounds read low;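 active = fluorescence ratio B-score at or below minus 3 SD of library scores, with starting-brightness B-score within 2 SD, cut at about -4.2 in these data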;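 also: channel flux triggered by added potassium and thallium sulfate stimulus; B-score of peak minus minimum fluorescence over baseline after thallium stimulus; more negative B-score means stronger Kir2.1 block with less thallium influx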
KCNK3 inh: human KCNK3 channel inhibition, primary screen. B-score at 10 µM. AID 602410. 0.84% of 340,000 active. CHO-KCNK3 thallium flux, FluxOR fluorescence; active compounds read low;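 active = B-score under library mean minus 4 SD, starting fluorescence ratio at most library mean plus 5 SD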;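 also: more negative B-score means stronger inhibition of thallium flux through KCNK3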
Target sequence (O14649 whole entry, looked up): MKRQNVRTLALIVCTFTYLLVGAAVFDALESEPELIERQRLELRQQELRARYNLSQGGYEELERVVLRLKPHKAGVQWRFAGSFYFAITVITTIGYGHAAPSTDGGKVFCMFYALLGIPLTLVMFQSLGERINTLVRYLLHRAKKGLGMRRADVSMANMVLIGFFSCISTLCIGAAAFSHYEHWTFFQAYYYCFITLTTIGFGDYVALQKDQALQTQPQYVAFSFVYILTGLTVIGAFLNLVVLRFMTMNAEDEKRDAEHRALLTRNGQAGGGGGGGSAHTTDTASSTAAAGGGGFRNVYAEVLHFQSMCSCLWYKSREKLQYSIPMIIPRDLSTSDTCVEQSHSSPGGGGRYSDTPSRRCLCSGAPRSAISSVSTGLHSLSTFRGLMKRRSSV
KCNK9 block: human KCNK9 channel inhibition. 1.2% of 310,000 active. AID 488922. Q9NPC2. B-score at 10 µM. HEK293 KCNK9, FluxOR thallium flux fluorescence; active compounds read low;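 active = ratio B-score over 3 SD below the library mean, with starting fluorescence within 5 SD of its mean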;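 also: negative B-score means less thallium flux so channel inhibition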
hERG protect: compounds protecting human hERG from proarrhythmic drug block; 0.51% of 310,000 active; Q12809; activation (rescue from dofetilide block), less the hit threshold, % at 10 µM; CHO-hERG, FluxOR thallium flux, dofetilide IC70 present;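 active = activation above the mean of controls blocked by dofetilide plus 5 SD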;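 also: thallium influx through hERG after potassium depolarization seen as dye fluorescence rise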
KCNQ1 act: potentiates or activates the human KCNQ1 potassium channel. B-score at 10 µM. P51787. 0.35% of 310,000 active. AID 2648. CHO-K1 KCNQ1, thallium flux FluxOR fluorescence; active compounds read high;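 active = fluorescence ratio B-score, a plate-corrected score, at least three library SD, with initial intensity B-score within 5 SD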
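Schedule – 37 °C overnight plating, 90-min dark dye load, 20-min compound pretreatment · System – stable KCNQ1 CHO-K1 line · Probe or stimulus – thallium- and potassium-containing depolarizing buffer · Measured by – kinetic FluxOR fluorescence, 10 s baseline plus 110 s post-stimulus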
KCNK9 block conf: confirmation of human KCNK9 potassium channel inhibitors; shares compounds with KCNK9 block; HEK293 KCNK9 cells, FluxOR thallium flux fluorescence; inhibition, % at 10 µM; 43% of 4,900 active; AID 492992;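 active = thallium signal inhibited by more than 5 SD of the compound-free buffer control wells, on both duplicate plates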
Kir21 sel: mouse Kir2.1 off-target activity of KCNK9 modulators; shares compounds with KCNK9 block; Kir2.1 cells, FluxOR thallium flux fluorescence; inhibition, % at 10 µM; 4% of 4,900 active; AID 492993;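 active = thallium signal drop more than 5 SD beyond the mean of the no-compound control wells, seen in both duplicate plates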;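 also: signal is fluorescence rise after thallium addition divided by baseline fluorescence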
HEK293 Tl ctr: second counter-screen for KCNK9 modulators: effect in non-induced cells; inhibition, % at 10 µM; non-induced KCNK9-HEK293, FluxOR thallium flux; shares compounds with KCNK9 block; 40% of 4,900 active; AID 492997;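 active = thallium signal drop beyond 5 SD of the untreated control mean, on both duplicate plates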
KCNK3 inh conf: human KCNK3 channel inhibition, confirmation assay; shares compounds with KCNK3 inh; CHO-KCNK3 thallium flux, FluxOR fluorescence; 0% buffer, 100% carvedilol maximal block; ratio percent of control, % at 10 µM; 99% of 2,400 active; AID 651638;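 active = ratio percent of control, averaged over triplicates, above buffer control mean plus 5 SD, cut at about 64% in these data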;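 also: ratio is the fluorescence rise from min to max over baseline after thallium stimulus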
KCNK3 uninduced: activity in cells without induced KCNK3 expression | shares compounds with KCNK3 inh | non-induced KCNK3 parental cells, FluxOR thallium flux; active compounds read low | thallium flux ratio (lower = more inhibition) at 10 µM | 40% of 2,400 active | AID 651747;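 active = thallium flux ratio, averaged over three wells, more than 5 SD below the buffer control mean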;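 also: host cells are CHO cells without KCNK3 induction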
Of the large screens only hits and unclear results are named; the others gave an inactive call (follow-up assays come after a bar, where shown). Rows were chosen to be rich in hits. Some 3.8% of all compounds tested hit in one or more screens of this group.

Cc1ccccc1NC(=O)c1cc2ccccc2o1	none
O=C(N/N=C/c1c(O)ccc2ccccc12)c1cccc(C(F)(F)F)c1	KCNK3 inh -11, KCNK9 block -9.3 | KCNK9 block conf 61% | Kir21 sel 46% | HEK293 Tl ctr 61% | KCNK3 inh conf 159 | KCNK3 uninduced 0.091
O=C(Nc1nnc(-c2ccc3c(c2)CCCC3)o1)c1c(F)cccc1F	none
O=c1cc(N2CCCCC2)c(-c2ccccc2)nn1Cc1ccccc1Cl	KCNK3 inh -9.1, KCNK9 block -18 | KCNK9 block conf 38% | Kir21 sel inactive | HEK293 Tl ctr 38% | KCNK3 inh conf 112 | KCNK3 uninduced inactive
CCCC(=O)NC(Nc1cc(C(F)(F)F)ccc1Cl)C(Cl)(Cl)Cl (centres undefined)	none
CCCN(CC(=O)Nc1ccccc1OC)C(=O)c1ccccn1	none (no result: KCNQ1 block, Kir21 block, KCNK9 block, hERG protect, KCNQ1 act)
COc1ccc(OCCNc2cc(N3CCCCC3)ccc2[N+](=O)[O-])cc1	none
COc1ccc2ccc(=O)oc2c1CC=C(C)C	KCNK3 inh -12, KCNK9 block -15 | KCNK9 block conf 72% | Kir21 sel inactive | HEK293 Tl ctr 38% | KCNK3 inh conf 104 | KCNK3 uninduced inactive
CC(Oc1ccc(Cl)cc1)c1ccnn1S(=O)(=O)c1ccccc1 (centres undefined)	KCNK3 inh -9.9, KCNK9 block -11 | KCNK9 block conf 37% | Kir21 sel 52% | HEK293 Tl ctr 60% | KCNK3 inh conf 100 | KCNK3 uninduced 0.14
CCCCN(CCCC)c1nc(-c2ccncc2)nc2ccccc12	KCNK3 inh -9.4, KCNK9 block -9.1 | KCNK9 block conf inactive | Kir21 sel inactive | HEK293 Tl ctr 34% | KCNK3 inh conf 68 | KCNK3 uninduced inactive
CC(C)(C)CC(=O)Nc1ccccc1N1CCN(c2ccc(F)cc2)CC1	KCNK3 inh -9, KCNK9 block -12 | KCNK9 block conf 73% | Kir21 sel inactive | HEK293 Tl ctr 37% | KCNK3 inh conf 120 | KCNK3 uninduced 0.14
O=C(c1ccc(S(=O)(=O)N2CCCC2)cc1)N1CCN(c2ccccc2)CC1	none
O=C(CS(=O)(=O)c1ccccc1)Nc1ncc([N+](=O)[O-])s1	none
O=C(CNc1ccccc1F)Nc1cccc2ccccc12	KCNK3 inh -14, KCNK9 block -12 | KCNK9 block conf 49% | Kir21 sel inactive | HEK293 Tl ctr inactive | KCNK3 inh conf 112 | KCNK3 uninduced 0.16
Cc1cccc(C(=O)NN/C=C/C(=O)c2ccccc2)c1	KCNK3 inh -9.05 | KCNK3 inh conf 100.0 | KCNK3 uninduced inactive
CN(C(=S)Nc1ccc(Oc2ccccc2)cc1)C1CCCCC1	none | KCNK9 block conf inactive | Kir21 sel inactive | HEK293 Tl ctr inactive
COc1ccccc1C(=O)Nc1ccc(C(=O)c2ccccc2)cc1	KCNK3 inh -13, KCNK9 block -12 | KCNK9 block conf 61% | Kir21 sel inactive | HEK293 Tl ctr inactive | KCNK3 inh conf 127 | KCNK3 uninduced 0.13
O=S1(=O)C=C(Oc2ccc3ccccc3c2)c2ccccc21	KCNK3 inh -9.7, KCNK9 block -9.6 | KCNK9 block conf 40% | Kir21 sel inactive | HEK293 Tl ctr 42% | KCNK3 inh conf 107 | KCNK3 uninduced inactive
COc1cc(OC)c2c(c1)S(=O)(=O)C(c1ccccc1)=C2N	none

Screening results: PubChem, Johns Hopkins Ion Channel Center
